Drawing on PubChem BioAssay AID651560 (Sanford-Burnham Center for Chemical Genomics, 2012), this text covers inhibition for 55 compounds.

Screen size: about 360,000 compounds; about 820 (0.23%) were called active. This is one part of a sample in which actives are shown more often than they occur. A number with no mark means an inactive call.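 How the source made its calls: active means compounds that cut the enzyme signal by at least half of the control window in the single-dose screen; inactive means the rest.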

Low molecular weight phosphotyrosine protein phosphatase (Homo sapiens), sequence (P24666 whole entry, looked up): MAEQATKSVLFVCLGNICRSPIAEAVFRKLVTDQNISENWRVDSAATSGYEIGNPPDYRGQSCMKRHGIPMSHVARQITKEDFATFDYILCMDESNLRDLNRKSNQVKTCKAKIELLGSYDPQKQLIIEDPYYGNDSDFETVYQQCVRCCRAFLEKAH

The test deals with Low molecular weight phosphotyrosine protein phosphatase (Homo sapiens) (UniProt P24666). Description: LMPTP phosphatase inhibitors, primary screen, biochemical, fluorescence intensity, uHTS (AID 651560).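 Further: plate controls were DMSO wells with enzyme plus substrate for no effect and substrate without enzyme for full effect.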 The note with it: recombinant LMPTP-A, OMFP fluorogenic substrate, at 20 µM, hits give high values. A digest of the protocol:
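Test system – LMPTP-A phosphatase enzyme · Quantity – 0.625 nM LMPTP-A final · Reagent – OMFP substrate, 400 µM final · Dosing – one test concentration per compound, 20 µM, with 3% DMSO overall · Timing – 50 min enzyme reaction at room temperature, protected from light · Detection – fluorescence intensity · Controls – substrate-only low control, DMSO enzyme-plus-substrate high control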
In the case of `O=C1NC(O)CCN1C1CC(O)C(CO)O1` (stereo not given), the inhibition was -0.47%.
For `CCOc1ccc(-c2nc(N)ncc2-c2ccccc2OC)c(O)c1`, the inhibition is 53.5% (active).
Take `COC(=O)c1sc(C(F)(F)F)c(-c2ccccc2)c1S(=O)(=O)N(C)C`: the inhibition is -0.149%.
Consider `CCC(C)N(C(=O)COC(=O)c1nc(Cl)ccc1Cl)C1CCS(=O)(=O)C1` (stereo not given), for which the inhibition was -0.848%.
On to `CC(NC(=S)NNS(=O)(=O)c1ccc(C(C)(C)C)cc1)c1ccccc1` (stereo not given), for which the inhibition was 2.08%.
For `COc1ccc(NC(=O)Nc2ccc3c(c2)C(=O)N([C@H](C)CO)C[C@H](C)[C@@H](CN(C)C(=O)Nc2ccc4c(c2)OCO4)O3)cc1` the value was 0.628%; for `O=C(Cn1cnc2c(nnn2-c2ccccc2)c1=O)N1CCC(Cc2ccccc2)CC1`, 1.23%.
As for `CC(Oc1ccc(F)cc1F)C(=O)/C=C/N(C)C` (stereo not given), the inhibition is 0.234%.
With `COc1ccc(CC(=O)Nc2sc(Cc3ccccc3)c(C)c2C(N)=O)cc1`, the inhibition is 0.191%.
For the compound `CCN1/C(=C\c2ccc3ccccc3[n+]2CC)Sc2cc(C)ccc21`, the inhibition was 63.9% (active).
For `Cc1cc(-c2nc(C)c(-c3nnc(SCC(=O)Nc4ccccc4)n3C)s2)no1` the value was -0.511%.
Take `COc1ccc(Br)cc1/C=N/Nc1ccc(S(=O)(=O)Nc2ccccc2C(=O)O)cc1[N+](=O)[O-]`: the inhibition was 71.1% (active).
With `CCOC(=O)Cc1cc(=O)[nH]c(/N=C(\N)Nc2ccc(OC)cc2)n1`, the inhibition is -0.31%.
`Cc1ncc([N+](=O)[O-])n1CCOC(=O)c1ccc(Br)cc1`: the inhibition is -0.676%.
As to `CC(OC(=O)c1c(F)cccc1F)C(=O)NCCC1=CCCCC1` (stereo not given), the inhibition was 0.59%.
For `COc1cc(CCN=Cc2ccccc2O)c([N+](=O)[O-])cc1OC` the value was 0.174%; for `CCN(CC)CCNC(=O)c1sc2ncn(CC(=O)Nc3ccc(C)c(Cl)c3)c(=O)c2c1C`, -0.286%; for `CCCCNC(=O)Cn1nc(C)c(S(=O)(=O)N2CCOCC2)c1C`, -0.848%.
Take `O=C1COc2c1ccc(O)c2O`: the inhibition is 2.2%.
As for `CCOC(=O)C1CCN(C(=O)c2ccc3c(=O)n4nc(Nc5ccccc5CC)sc4nc3c2)CC1`, the inhibition was 1.95%.
For `Cc1c(CCC(=O)O)c(=O)oc2c(C)c(OCc3ccccc3Cl)ccc12` the value was 86.6% (active).
On to `O=S(=O)(NN=C1CCCCCCC1)c1ccc(Br)cc1`, for which the inhibition was 0.285%.
`O=C(c1cc(-c2ccco2)nc2ccccc12)N(Cc1nnc(-c2ccc(Cl)cc2)o1)C1CC1`: the inhibition is 3%.
As for `CCN1C(=O)C(=O)N(CC(=O)Nc2cc(C)ccc2C)C1=O`, the figure is -0.207%; as for `O=c1ccc2cc(S(=O)(=O)N3CCN(c4ccccc4)CC3)ccc2o1`, -2.32%; as for `CCN(c1ccccc1)S(=O)(=O)c1cc2c(cc1C)n(C)c(=O)c(=O)n2C`, 0.0122%.
For `CCc1ccc(CCC(=O)Nc2ccc(S(N)(=O)=O)cc2)o1` the value was -1.91%; for `CCC1CCCCN1C(=O)CSc1nc(C)cc(C)n1` (stereo not given), -0.356%; for `COc1ccc(CCNc2ncnc3c2nnn3Cc2ccccc2)cc1`, 1.88%.
For the compound `CCOP(=O)(OCC)C(Nc1cccc(C)c1)c1ccc(F)cc1` (stereo not given), the inhibition is 0.494%.
For `C=CCn1c(=O)n(C)c2c(=O)n(C)c(=O)n(C)c21`, the inhibition was 0.217%.
For `C[C@H](CO)N1C[C@H](C)[C@@H](CN(C)S(=O)(=O)c2ccc(Oc3ccccc3)cc2)OCc2cn(nn2)CCCC1=O` the value was -0.314%.
As for `N#CCSc1nn(-c2ccc(F)cc2)c(=S)s1`, the inhibition is -0.858%.
Turning to `COc1ccc2c(C)c(CCC(=O)NC3CC3)c(=O)oc2c1C`, the inhibition is -1.16%.
As for `O=C(Nc1ccncc1)c1cc(-c2ccccn2)nc2ccc(Br)cc12`, the figure is 51.5% (active); as for `COc1ccc(N(C)S(=O)(=O)c2cccc3nsnc23)cc1`, -1.17%.
As for `CCOCCCNS(=O)(=O)Cc1ccccc1`, the figure is -0.147%.
On to `CCOC(=O)C1(CC2CCCCO2)CCN(Cc2nc(-c3cccs3)oc2C)CC1` (stereo not given), for which the inhibition is 0.186%.
Turning to `Cc1ccc(C(=O)NNC(=O)c2cc3cc4ccccc4nc3s2)cc1`, the inhibition is 50.6% (active).
With `O=C(COC(=O)C1CCCCC1)Nc1ccc([N+](=O)[O-])cc1`, the inhibition was 0.534%.
As to `CCN(CC)C(=O)CS(=O)CC(=O)Nc1cc(OCCOC)c(Cl)cc1Cl` (stereo not given), the inhibition was -0.0342%.
In the case of `CCCn1c(N)c(N(CCOC)C(=O)C2CCCC2)c(=O)[nH]c1=O`, the inhibition was -0.34%.
In the case of `O=C(Nc1cc(S(=O)(=O)N2CCOCC2)ccc1N1CCOCC1)c1c(F)cccc1Cl`, the inhibition was -0.613%.
In the case of `COCc1ccc(CN2CCC(Oc3ccc(C(=O)NCc4ccccn4)cc3)CC2)o1`, the inhibition is -0.769%.
Regarding `Cn1c(=O)cc(OCC(=O)N2CCN(c3ccccc3F)CC2)c2ccccc21`, the inhibition is -0.233%.
Consider `Cc1ccccc1OCC(=O)NNC(=O)c1ccc(-n2cncn2)c([N+](=O)[O-])c1`, for which the inhibition is -1.02%.
As for `C#CCN(N(C)c1ncc(C(F)(F)F)cc1Cl)S(=O)(=O)c1ccc2ccccc2c1`, the inhibition was 5.44%.
In the case of `O=C(CCN1C(=O)[C@@H]2Cc3ccccc3CN2C1=O)NCc1ccccc1`, the inhibition is 0.0399%.
For the compound `C=CCn1c(=O)c(C(=O)NCc2ccc3c(c2)OCO3)c(O)c2ccccc21`, the inhibition is 2.01%.
As for `COc1cc(N2C(=O)c3ccccc3C2=O)c(Cl)cc1C(=O)OCC(=O)N1CCOCC1`, the inhibition was 0.755%.
As for `CCN1CCN(C(=O)c2cc3cc4ccc(OC)cc4nc3s2)CC1`, the figure is 0.833%.
In the case of `Cc1cccc(C)c1NC1=NC(=S)N(c2ccc(N(C)C)cc2)C1(C)C`, the inhibition is -0.864%.
As to `COc1cc(OC)cc(/C(N)=N/O)c1`, the inhibition is 0.166%.
As for `C[C@]12CC[C@H](O)CC1=CCC1C2CC[C@@]2(C)C1CC[C@@H]2NC(=O)CCC(=O)O` (stereo not given in full), the figure is -0.874%; as for `CC1CCCC(C)N1C(=O)COC(=O)c1ccccc1C(=O)c1ccccc1` (stereo not given), -1.53%.

Usually inhibition stands for the change of the read-out against control, counted positive when it falls.
